Active and inactive are the calls of the source. No cut-off for these calls is given here.
What was measured:
SUM-159-PT [1] = assay: Synergistic anticancer activity against human SUM159 cells expressing BFP assessed as reduction in ALDHbr cell 50 nM in presence of JQ1 by LSR2 cytometer analysis; assay type: functional
MDA-MB-436 = assay: Antitumor activity against human MDA-MB-436 cells assessed as K-score by measuring ALDHbr cells by LSR2 cytometer; assay type: functional
How it was run: (§1)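 Cell lines exposed for 72 h in adherent culture to a range of concentrations centred on the MTS-derived IC50. ALDHbr proportion measured by ALDEFLUOR flow cytometry (LSR2). K-score is the linear regression coefficient, on log10-transformed doses, between the untreated condition and the dose predicted to give a 50% decrease or increase in ALDHbr proportion versus control.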

SUM-159-PT [2] = assay: Anticancer activity against human SUM159 cells assessed as decrease in primary tumor sphere formation incubated for 72 hrs by Extreme limiting dilution analysis; assay type: functional, cell-based
How it was run: (§2)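 Cells drug-treated in adherent culture for 72 h, then plated as single cells in ultra-low attachment 96-well plates in serum-free mammary epithelium basal medium. Plating at 25/10/5/3/2/1 cells per well, 18–36 wells per condition. Wells with ≥1 sphere after 10 days scored positive. Secondary spheres were made by dissociating primary spheres. Frequency by ELDA; n = 4; pairwise chi-square test.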

SUM-159-PT [3] = assay: Anticancer activity against human SUM159 cells assessed as decrease in secondary tumor sphere formation incubated for 72 hrs by Extreme limiting dilution analysis; assay type: functional, cell-based; how it was run: as §2
SUM149PT = assay: Antitumor activity against human SUM149 cells assessed as K-score by measuring ALDHbr cells by LSR2 cytometer; assay type: functional; how it was run: as §1
Breast cancer cell line [4] = assay: Antitumor activity against human CRCM494 negative breast cancer cells orthotopically xenografted in NSG mouse model of PDX assessed as reduction in tumor volume at 3 mg/kg, ip daily for 14 days; assay type: functional, organism-based; details: time 14.0 day
How it was run: (§3)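 Chemo-naïve triple-negative PDX cells injected at 100,000 per fat pad, two fat pads per NSG mouse. At ~80 mm³ tumours, mice received i.p. 3 mg/kg daily for 14 days or 50 mg/kg 5 of 7 days for 2 weeks; placebo was DMSO/HPCD 10% (1:9). Five mice (10 tumours) per group. Tumour growth monitored; after 2 weeks tumours dissociated, mouse cells excluded via anti-H2Kd, ALDHbr measured by ALDEFLUOR flow cytometry and normalised to vehicle.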

Breast cancer cell line [5] = assay: Antitumor activity against human reimplanted CRCM434 negative breast cancer cells orthotopically xenografted in NSG mouse model of PDX assessed as reduction tumor volume at 3 mg/kg, ip daily for 14 days by limiting dilation analysis; assay type: functional, organism-based; details: time 14.0 day
How it was run: (§4)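 After 2 weeks of i.p. treatment (3 mg/kg daily or 50 mg/kg 5 of 7 days), dissociated PDX tumour cells reimplanted into secondary NSG mice at 50, 500 or 5,000 cells. A mouse counted as tumour-bearing once a tumour reached 10 mm. bCSC frequency per 10,000 cells estimated by ELDA; pairwise chi-square test.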

SUM-159-PT [6] = assay: Induction of apoptosis in human SUM159 cells expressing ALDHbr upto 5 uM incubated for 72 hrs by ALDEFLUOR/YO-PRO-3/ Hoechst 33342 staining based high content imaging microscopic analysis; assay type: functional, cell-based
How it was run: (§5)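 SUM159 at 3,000 cells/well on collagen plates, dosed at 6, 24 and 48 h post-seeding; 0.1% DMSO negative control, cisplatin positive control. At 72 h stained 30 min at 37°C with ALDEFLUOR, YO-PRO-3 and Hoechst 33342, then imaged ice-cold. YO-PRO-3-positive nuclei (above untreated signal) counted over total cells, per ALDHbr/ALDH- subpopulation; n = 6.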

Breast cancer cell line [7] = assay: Antitumor activity against human CRCM404 negative breast cancer cells orthotopically xenografted in NSG mouse model of PDX assessed as reduction in tumor volume at 3 mg/kg, ip daily for 14 days; assay type: functional, organism-based; details: time 14.0 day; how it was run: as §3
Breast cancer cell line [8] = assay: Synergistic antitumor activity against human CRCM404 negative breast cancer cells orthotopically xenografted in NSG mouse model of PDX assessed as reduction ALDHbr cells at 3 mg/kg, ip daily for 14 days cotreated with JQ1 by LSR2 cytometer analysis; assay type: functional; details: time 14 day
Breast cancer cell line [9] = assay: Antitumor activity against human reimplanted CRCM494 negative breast cancer cells orthotopically xenografted in NSG mouse model of PDX assessed as reduction tumor volume at 3 mg/kg, ip daily for 14 days by limiting dilation analysis; assay type: functional, organism-based; details: time 14.0 day; how it was run: as §4
Breast cancer cell line [10] = assay: Antitumor activity against human CRCM434 negative breast cancer cells orthotopically xenografted in NSG mouse model of PDX assessed as reduction ALDHbr cells at 3 mg/kg, ip daily for 14 days by LSR2 cytometer analysis; assay type: functional, organism-based; details: time 14.0 day; how it was run: as §3
SUM-159-PT [11] = assay: Induction of apoptosis in human SUM159 cells expressing ALDH upto 5 uM incubated for 72 hrs by ALDEFLUOR/YO-PRO-3/ Hoechst 33342 staining based high content imaging microscopic analysis; assay type: functional, cell-based; how it was run: as §5
Breast cancer cell line [12] = assay: Synergistic antitumor activity against human CRCM494 negative breast cancer cells orthotopically xenografted in NSG mouse model of PDX assessed as reduction ALDHbr cells at 3 mg/kg, ip daily for 14 days cotreated with JQ1 by LSR2 cytometer analysis; assay type: functional; details: time 14 day
Breast cancer cell line [13] = assay: Antitumor activity against human CRCM434 negative breast cancer cells orthotopically xenografted in NSG mouse model of PDX assessed as reduction in tumor volume at 3 mg/kg, ip daily for 14 days; assay type: functional, organism-based; details: time 14.0 day; how it was run: as §3
Breast cancer cell line [14] = assay: Antitumor activity against human CRCM404 negative breast cancer cells orthotopically xenografted in NSG mouse model of PDX assessed as reduction ALDHbr cells at 3 mg/kg, ip daily for 14 days by LSR2 cytometer analysis; assay type: functional, organism-based; details: time 14.0 day; how it was run: as §3
Breast cancer cell line [15] = assay: Antitumor activity against human CRCM494 negative breast cancer cells orthotopically xenografted in NSG mouse model of PDX assessed as reduction ALDHbr cells at 3 mg/kg, ip daily for 14 days by LSR2 cytometer analysis; assay type: functional, organism-based; details: time 14.0 day; how it was run: as §3
SUM-159-PT [16] = assay: Antitumor activity against human SUM159 cells assessed as K-score by measuring ALDHbr cells by LSR2 cytometer; assay type: functional; how it was run: as §1
[17] = Antitumor activity against human S68 cells assessed as K-score by measuring ALDHbr cells by LSR2 cytometer; assay type: functional; how it was run: as §1
Breast cancer cell line [18] = assay: Antitumor activity against human reimplanted CRCM404 negative breast cancer cells orthotopically xenografted in NSG mouse model of PDX assessed as reduction tumor volume at 3 mg/kg, ip daily for 14 days by limiting dilation analysis; assay type: functional, organism-based; details: time 14.0 day; how it was run: as §4
SUM-159-PT [19] = assay: Anticancer activity against human SUM159 cells expressing BFP assessed as reduction in ALDHbr cell at 5 to 500 nM by LSR2 cytometer analysis; assay type: functional, cell-based; details: dose 5-500 nM
Breast cancer cell line [20] = assay: Synergistic antitumor activity against human CRCM434 negative breast cancer cells orthotopically xenografted in NSG mouse model of PDX assessed as reduction ALDHbr cells at 3 mg/kg, ip daily for 14 days cotreated with JQ1 by LSR2 cytometer analysis; assay type: functional; details: time 14 day
[21] = Antitumor activity against human BrCa-MZ-01 cells assessed as K-score by measuring ALDHbr cells by LSR2 cytometer; assay type: functional; how it was run: as §1
SUM-159-PT [22] = assay: Synergistic anticancer activity against human SUM159 cells assessed as decrease in secondary tumor sphere formation at 62 nM incubated for 72 hrs in presence of JQ1 by Extreme limiting dilution analysis; assay type: functional
How it was run: (§6)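 72 h adherent pretreatment (Sal/JQ1 62 nM/62 nM; docetaxel added at 2 nM where used), then single cells plated in ultra-low attachment 96-well plates in serum-free mammary epithelium basal medium at 25/10/5/3/2/1 cells/well (18–36 wells/condition). Wells with ≥1 sphere after 10 days scored positive; sphere-forming frequency by ELDA. Secondary spheres from dissociated primary spheres. n = 4; pairwise chi-square.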

SUM-159-PT [23] = assay: Anticancer activity against human SUM159 cells assessed as effect on RFP+/BFP+ cell ratio upto 5 uM after 72 hrs by […]; assay type: functional, cell-based
SUM-159-PT [24] = assay: Anticancer activity against human SUM159 cells expressing BFP assessed as reduction in ALDHbr cell at 50 nM by LSR2 cytometer analysis; assay type: functional
SUM-159-PT [25] = assay: Synergistic anticancer activity against human SUM159 cells assessed as decrease in primary tumor sphere formation at 62 nM incubated for 72 hrs in presence of JQ1 by Extreme limiting dilution analysis; assay type: functional; how it was run: as §6

Question: For `CC[C@@H](C(=O)[C@@H](C)[C@@H](O)[C@H](C)[C@@H]1O[C@@H]([C@@H](CC)C(=O)O)CC[C@@H]1C)[C@H]1O[C@]2(C=C[C@@H](O)[C@]3(CC[C@@](C)([C@H]4CC[C@](O)(CC)[C@H](C)O4)O3)O2)[C@H](C)C[C@@H]1C` [SALINOMYCIN], which “fold change (FC)” value (SUM-159-PT [1]) is on record?
Answer: 4

Question: And the Activity (MDA-MB-436)?
Answer: -0.12

Question: And the Activity (SUM-159-PT [2])?
Answer: Active

Question: And the Activity (SUM-159-PT [3])?
Answer: Active

Question: And the Activity (SUM149PT)?
Answer: -0.06

Question: And the Activity (Breast cancer cell line [4])?
Answer: inactive

Question: What about the Activity (Breast cancer cell line [5]) of the same compound?
Answer: Active

Question: And the Activity (SUM-159-PT [6])?
Answer: Active

Question: What about the Activity (Breast cancer cell line [7]) of the same compound?
Answer: inactive

Question: And the “fold change (FC)” value (Breast cancer cell line [8])?
Answer: 2

Question: And the Activity (Breast cancer cell line [9])?
Answer: Active

Question: And the Activity (Breast cancer cell line [10])?
Answer: Active

Question: What about the Activity (SUM-159-PT [11]) of the same compound?
Answer: Active

Question: What about the “fold change (FC)” value (Breast cancer cell line [12]) of the same compound?
Answer: 2

Question: What about the Activity (Breast cancer cell line [13]) of the same compound?
Answer: inactive

Question: What about the Activity (Breast cancer cell line [14]) of the same compound?
Answer: Active

Question: And the Activity (Breast cancer cell line [15])?
Answer: Active

Question: What about the Activity (SUM-159-PT [16]) of the same compound?
Answer: -0.14

Question: And the Activity [17]?
Answer: -0.19

Question: And the Activity (Breast cancer cell line [18])?
Answer: Active

Question: And the Activity (SUM-159-PT [19])?
Answer: Active

Question: What about the “fold change (FC)” value (Breast cancer cell line [20]) of the same compound?
Answer: 2

Question: What about the Activity [21] of the same compound?
Answer: -0.07

Question: And the “fold change (FC)” value (SUM-159-PT [22])?
Answer: 5.4

Question: And the Activity (SUM-159-PT [23])?
Answer: inactive

Question: What about the “fold change (FC)” value (SUM-159-PT [24]) of the same compound?
Answer: 2

Question: And the “fold change (FC)” value (SUM-159-PT [25])?
Answer: 2.4

Reference: ChEMBL document CHEMBL5712908, “A genome-wide RNAi screen reveals essential therapeutic targets of breast cancer stem cells” (2019)
